From ChEMBL document CHEMBL5104214, “Efficient selective targeting of Candida CYP51 by oxadiazole derivatives designed from plant cuminaldehyde” (RSC Med Chem, 2022)
≈ marks a conversion by molar mass, not a printed value.

Key:
[1] = Cytotoxicity against human F180 cells assessed as cell growth inhibition at 1 times MIC50 against Candida auris incubated for 48 hrs by SRB assay; type: toxicity, cell-based; conditions: f180, 48 h
How it was run: (§1)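 SRB assay on normal human skin fibroblasts F-180 in DMEM with 15% FBS, 37 °C, 5% CO2. Seeded 20 000 cells/well and left overnight, then compounds at 10, 20 and 30 μg ml−1 for 48 h; DMSO vehicle ≤0.1%. TCA fixation, 0.4% SRB stain, dye solubilised in 10 mM Tris, OD 492 nm. Six repeats.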

Candida albicans [2] = assay: Antifungal activity against Candida albicans SC5314 assessed as inhibition of fungal growth at 100 ug/ml incubated for 24 hrs by spotting assay relative to control; type: functional; set-up: scale not given: the % may be the effect or the level left; conditions: dose 100 µg/ml
How it was run: (§2)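 Spotting screen: SDA plates streaked with 0.1 ml culture at 10^4 CFU ml−1, 5 μl of compound applied, 24 h at 37 °C. C. albicans SC5314 or C. auris clinical isolate kept on SDA at 37 °C. Growth inhibition judged against untreated control.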

[Candida] auris [3] = Antifungal activity against Candida auris clinical isolate assessed as inhibition of fungal growth at 100 ug/ml incubated for 24 hrs by spotting assay relative to control; type: functional, Candidozyma auris; set-up: scale not given: the % may be the effect or the level left; conditions: dose 100 µg/ml; how it was run: as §2
Candida albicans [4] = assay: Antifungal activity against Candida albicans SC5314 assessed as inhibition of fungal growth incubated for 24 hrs by microdilution assay; type: functional
How it was run: (§3)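 Broth microdilution per CLSI. Inoculum 10^5 CFU mL−1, compounds at 1, 3, 5, 10, 25, 50, 100 and 200 μg ml−1, 37 °C for 24 h. Turbidity read at 570 nm. MIC50 is the concentration giving 50% growth inhibition, from curve fitting. Triplicate.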

[5] = Cytotoxicity against human F180 cells assessed as cell growth inhibition at 6 times MIC50 against Candida albicans SC5314 incubated for 48 hrs by SRB assay; type: toxicity, cell-based; conditions: f180, 48 h; how it was run: as §1
[Candida] auris [6] = Antifungal activity against Candida auris clinical isolate assessed as inhibition of fungal growth incubated for 24 hrs by microdilution assay; type: functional; conditions: Candidozyma auris; how it was run: as §3
[7] = Cytotoxicity against human F180 cells assessed as cell growth inhibition at 15 times MIC50 against Candida auris incubated for 48 hrs by SRB assay; type: toxicity, cell-based; conditions: f180, 48 h; how it was run: as §1
[8] = Cytotoxicity against human F180 cells assessed as cell growth inhibition at 10 times MIC50 against Candida albicans SC5314 incubated for 48 hrs by SRB assay; type: toxicity, cell-based; conditions: f180, 48 h; how it was run: as §1
[9] = Cytotoxicity against human F180 cells assessed as cell growth inhibition at 37.5 times MIC50 against Candida auris incubated for 48 hrs by SRB assay; type: toxicity, cell-based; conditions: f180, 48 h; how it was run: as §1
[10] = target: T1, Lanosterol 14-alpha demethylase (Candida albicans (strain SC5314 / ATCC MYA-2876) (Yeast), UniProt P10613); assay: Inhibition of Candida albicans CYP51 assessed as ergosterol level incubated for 18 hrs by GC/MS analysis relative to control
T1 sequence (P10613 whole entry): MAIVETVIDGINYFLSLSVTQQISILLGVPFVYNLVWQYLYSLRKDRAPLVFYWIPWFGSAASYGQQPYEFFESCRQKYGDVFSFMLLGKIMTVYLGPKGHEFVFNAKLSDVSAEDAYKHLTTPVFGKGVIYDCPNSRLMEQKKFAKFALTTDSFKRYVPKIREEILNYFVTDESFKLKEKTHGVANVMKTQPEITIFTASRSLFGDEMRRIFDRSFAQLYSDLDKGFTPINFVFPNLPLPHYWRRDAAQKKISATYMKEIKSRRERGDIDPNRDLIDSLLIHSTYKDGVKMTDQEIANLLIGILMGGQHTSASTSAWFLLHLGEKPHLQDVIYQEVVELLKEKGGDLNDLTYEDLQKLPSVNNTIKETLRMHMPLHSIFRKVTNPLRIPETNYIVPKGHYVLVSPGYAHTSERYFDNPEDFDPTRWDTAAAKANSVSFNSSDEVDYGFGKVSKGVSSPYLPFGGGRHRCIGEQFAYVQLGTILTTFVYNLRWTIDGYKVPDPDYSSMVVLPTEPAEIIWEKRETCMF
How it was run: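 C. albicans colony grown in SDB 18 h at 37 °C with compound at its MIC50; untreated cells as negative control. Washed, normalized cells saponified in 60% alcoholic KOH, 80 °C 1 h. Sterols hexane-extracted, silylated (MSTFA/TMCS), analysed by GC-MS with ergosterol standard for retention time. Content expressed as AUC treated/AUC untreated × 100.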

[11] = test system: CYP3A4 vs Candida albicans CYP51; assay: Selectivity index, ratio of IC50 for inhibition of human CYP3A4 using luciferin-IPA as substrate to IC50 for inhibition of candida albicans CYP51 using 7-ethoxyresorufin as fluorescent substrate; type: toxicity; conditions: probe luciferin-IPA (CYP3A4), 7-ethoxyresorufin (CYP51)
[12] = target: T1, Lanosterol 14-alpha demethylase; assay: Inhibition of candida albicans CYP51 using 7-ethoxyresorufin as fluorescent substrate incubated for 10 mins in the presence of NADPH by fluorescence based spectroscopic microtiter plate reader analysis
How it was run: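 CaCYP51 bactosomes in pH 7.4 phosphate buffer with 5 mM MgCl2 and the substrate 7-ethoxyresorufin. Inhibitor at 0, 0.1, 1, 10 and 100 μg ml−1. Started with 4 mM NADPH, shaken 10 min at 37 °C under yellow light. Resorufin read every 30 s (ex 572/em 604 nm). IC50 from curve fitting; fluconazole positive control.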

[Candida] auris [13] = Potency index, ratio of fluconazole MIC50 to test compound MIC50 for antifungal activity against Candida auris clinical isolate assessed as inhibition of fungal growth incubated for 24 hrs by microdilution assay; type: functional, Candidozyma auris
How it was run: (§4)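 MIC50 ratio. MIC50 of fluconazole and of compound by broth microdilution: 10^5 CFU mL−1 inoculum, 1–200 μg ml−1, 37 °C for 24 h, turbidity at 570 nm, triplicate. Ratio taken as fluconazole MIC50 over compound MIC50.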

Candida albicans [14] = assay: Potency index, ratio of fluconazole MIC50 to test compound MIC50 for antifungal activity against Candida albicans SC5314 assessed as inhibition of fungal growth incubated for 24 hrs by microdilution assay; type: functional; how it was run: as §4
[15] = target: T1, Lanosterol 14-alpha demethylase; assay: Potency index, ratio of fluconazole IC50 to test compound IC50 for inhibition of Candida albicans CYP51 using 7-ethoxyresorufin as fluorescent substrate incubated for 10 mins in the presence of NADPH by fluorescence based spectroscopic microtiter plate reader analysis
How it was run: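 Ratio of fluconazole IC50 to compound IC50 against CaCYP51. Bactosomes with 7-ethoxyresorufin in pH 7.4 phosphate, 5 mM MgCl2. Inhibitor at 0–100 μg ml−1. Reaction started with 4 mM NADPH, 10 min at 37 °C, resorufin fluorescence ex 572/em 604 nm.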

[16] = Cytotoxicity against human F180 cells assessed as cell growth inhibition at 60 times MIC50 against Candida albicans SC5314 incubated for 48 hrs by SRB assay; type: toxicity, cell-based; conditions: f180, 48 h; how it was run: as §1
Cytochrome P450 3A4 = Cytochrome P450 3A4 (Homo sapiens, UniProt P08684); assay: Inhibition of human CYP3A4 using luciferin-IPA as substrate preincubated for 10 mins followed by NADPH addition and measured after 30 mins by luminescence based assay; type: ADME
Chain of Cytochrome P450 3A4 (P08684 whole entry): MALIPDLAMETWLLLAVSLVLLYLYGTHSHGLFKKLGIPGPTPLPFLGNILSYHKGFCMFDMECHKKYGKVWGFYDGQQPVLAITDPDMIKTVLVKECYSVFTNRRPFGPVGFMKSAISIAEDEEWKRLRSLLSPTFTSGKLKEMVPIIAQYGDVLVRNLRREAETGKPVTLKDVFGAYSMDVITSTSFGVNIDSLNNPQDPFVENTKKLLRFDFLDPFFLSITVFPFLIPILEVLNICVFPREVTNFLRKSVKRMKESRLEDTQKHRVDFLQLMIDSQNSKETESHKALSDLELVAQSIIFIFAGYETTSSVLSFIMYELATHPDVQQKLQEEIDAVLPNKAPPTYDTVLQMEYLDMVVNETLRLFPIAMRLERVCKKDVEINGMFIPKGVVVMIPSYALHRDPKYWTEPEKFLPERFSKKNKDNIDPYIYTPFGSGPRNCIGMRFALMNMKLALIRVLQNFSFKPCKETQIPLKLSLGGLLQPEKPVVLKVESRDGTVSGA

[17] = Cytotoxicity against human F180 cells assessed as cell growth inhibition at 3 times MIC50 against Candida albicans SC5314 incubated for 48 hrs by SRB assay; type: toxicity, cell-based; conditions: f180, 48 h; how it was run: as §1
[18] = Cytotoxicity against human F180 cells assessed as cell growth inhibition at 2.3 times MIC50 against Candida auris incubated for 48 hrs by SRB assay; type: toxicity, cell-based; conditions: f180, 48 h; how it was run: as §1

| SMILES | Activity [1] | Activity (Candida albicans [2]) | Activity ([Candida] auris [3]) | MIC50 (Candida albicans [4]) | Activity [5] | MIC50 ([Candida] auris [6]) | Activity [7] | Activity [8] | Activity [9] | inhibition (INH) [10] | selectivity ratio [11] | IC50 [12] | Ratio ([Candida] auris [13]) | Ratio (Candida albicans [14]) | Ratio IC50 [15] | Activity [16] | IC50 (Cytochrome P450 3A4) | Activity [17] | Activity [18] |
| --- | --- | --- | --- | --- | --- | --- | --- | --- | --- | --- | --- | --- | --- | --- | --- | --- | --- | --- | --- |
| COc1cccc(Nc2nnc(-c3ccc(C(C)(C)C)cc3)o2)c1 | Non-Toxic | 57% | 86% | 5 µg/mL (≈ 15.5 µM) | Non-Toxic | 30 µg/mL (≈ 92.8 µM) |  |  |  |  |  |  |  |  |  |  |  |  |  |
| CC(C)c1ccc(-c2nnc(Nc3ccc(F)cc3)o2)cc1 |  | 80% | 40% | 3 µg/mL (≈ 10.1 µM) |  | 2.08 µg/mL (≈ 7 µM) | Non-Toxic | Non-Toxic |  |  |  |  |  |  |  |  |  |  |  |
| CC(C)(C)c1ccc(-c2nnc(Nc3ccc(Cl)cc3)o2)cc1 |  | 99.3% | 99% | 0.5 µg/mL (≈ 1.53 µM) |  | 0.8 µg/mL (≈ 2.44 µM) |  |  | Non-Toxic | 70.3% | > 10000 | 2.75 µM | 750 | 50 | 10 | Non-Toxic | > 30500 µM |  |  |
| COc1cccc(Nc2nnc(-c3ccc(C(C)C)cc3)o2)c1 |  | 83% | 85% | 10 µg/mL (≈ 32.3 µM) |  | 12 µg/mL (≈ 38.8 µM) |  |  |  |  |  |  |  |  |  |  |  | Non-Toxic | Non-Toxic |
| OC(Cn1cncn1)(Cn1cncn1)c1ccc(F)cc1F [FLUCONAZOLE] |  |  |  | 25 µg/mL (≈ 81.6 µM) |  | 600 µg/mL (≈ 1960 µM) |  |  |  | 35.6% |  | 29 µM |  |  |  |  |  |  |  |
